Data set [1] deals with Yellow fever virus. The experiment in a line: Antiviral activity against Yellow fever virus 17D expressing IRES-luciferase gene infected in BHK cells assessed as inhibition of viral production at 50 uM after 36 hrs by luciferase reporter assay. It counts as functional, cell-based. (In general: A reporter such as luciferase makes a cellular process visible.)
Data set [2] deals with Yellow fever virus. The experiment in a line: Antiviral activity against Yellow fever virus 17D expressing IRES-luciferase gene infected in BHK cells assessed as inhibition of viral production after 36 hrs by luciferase reporter assay relative to control. The data set is classed as functional. In short, it runs like this: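 Controls: uninfected, infected, and DMSO-treated infected cells. After ~36 h at 37 °C, 5% CO2, cells lysed and firefly luciferase luminescence read. IC50 from nonlinear regression versus DMSO-treated infected cells.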

Data set [3] in a line: Growth inhibition of BHK15 cells after 36 hrs by XTT assay. The data set is classed as cell-based, Mesocricetus auratus. The conditions noted are these: hamster. Summed up: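 Uninfected confluent BHK-15 cells (MEM, 10% FBS) overlaid with serial compound dilutions from DMSO stocks, ~36 h at 37 °C, 5% CO2. Medium replaced, XTT substrate added, 2 h at 37 °C, then OD450 read. GI50 calculated relative to cells given 1% DMSO.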
A general note: Tetrazolium dyes change colour on reduction, which living cells bring about.

The nature of data set [4]: Therapeutic index, ratio of GI50 for BHK15 cells to EC50 for Yellow fever virus 17D. It counts as cell-based. Particulars: hamster, read-out: TI.
Data set [5] can be described thus: Half life in rat plasma. It counts as ADME. In short, it runs like this:
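Reconstituted lyophilized rat plasma warmed 15 min at 37 °C, diluted with 0.01 M saline to 80% plasma, then warmed 5 min more. Compound in DMSO added; mixture kept at 37 °C. Timed aliquots quenched in methanol and centrifuged; supernatants analysed by C18 HPLC (85:15 methanol/water, room temperature). Half-life from regression of concentration versus time.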

pEC50: −log10 of the molar value.

As to `NC(=O)c1sc(-c2ccc(Cl)cc2)nc1C(Br)Br`, the negative-log EC50 (pEC50) in the data set on Yellow fever virus [1] is 5.77. Moreover, in the data set with Yellow fever virus [2], the “inhibition (INH)” value turned out to be 99.8%. The compound further registered a GI50 at 36 h in data set [3] of 99.7 µM.

For `CCOC(=O)c1sc(-c2ccc(Cl)cc2)nc1C(Br)Br`, the pEC50 in the data set with Yellow fever virus [1] was 5.06. The “inhibition (INH)” value in the data set with Yellow fever virus [2] stood at 98.1%. This compound showed a GI50 at 36 h in data set [3] of 94.6 µM.

Turning to `O=C(N[C@@H]1OC(CO)C(O)[C@H](O)[C@H]1O)c1sc(-c2ccc(Cl)cc2)nc1C(Br)Br` (single isomer, unassigned), the “inhibition (INH)” value in the data set on Yellow fever virus [2] is given as 43.4%.

As for `CC(C)OC(=O)c1sc(-c2ccc(Cl)cc2)nc1C(Br)Br`, the negative logarithm of the EC50 (pEC50) in the data set with Yellow fever virus [1] was 4.70. In addition, the “inhibition (INH)” value in the data set with Yellow fever virus [2] worked out at 84.4%. In addition, the 50% growth inhibitory concentration (GI50) at 36 h in data set [3] came to 372 µM.

Turning to `CSC(=O)c1sc(-c2ccc(Cl)cc2)nc1C(Br)Br`, in data set [4], the selectivity ratio was determined as 256. For the same compound, in the data set with Yellow fever virus [1], the pEC50 was 5.85. Further, the “inhibition (INH)” value with Yellow fever virus [2] was 99.6%. Besides, the GI50 at 36 h in data set [3] turned out to be 369 µM. Further, in data set [5], the half-life is 24.7 h.

For the compound `CN(C)C(=O)c1sc(-c2ccc(Cl)cc2)nc1C=O`, the “inhibition (INH)” value with Yellow fever virus [2] worked out at 5.5%.

With `CNC(=O)c1sc(-c2ccc(Cl)cc2)nc1C(Br)Br`, in the data set on Yellow fever virus [1], the pEC50 is 5.74. Further, the “inhibition (INH)” value in the data set on Yellow fever virus [2] is on record as 99.7%. In data set [3], the GI50 at 36 h was 74.6 µM.

Turning to `O=C(NC[C@@H](O)CO)c1sc(-c2ccc(Cl)cc2)nc1C(Br)Br`, the pEC50 with Yellow fever virus [1] was 5.96. Further, the “inhibition (INH)” value with Yellow fever virus [2] worked out at 99.9%. The same compound returned a GI50 at 36 h in data set [3] of 158 µM.

As for `CCSC(=O)c1sc(-c2ccc(Cl)cc2)nc1C(Br)Br`, the pEC50 in the data set with Yellow fever virus [1] was 5.80. The “inhibition (INH)” value in the data set on Yellow fever virus [2] came to 99.7%. In data set [3], this compound returned a GI50 at 36 h of 81.4 µM.

Regarding `CN(C)C(=O)c1sc(-c2ccc(Cl)cc2)nc1C(Br)Br`, the pEC50 in the data set with Yellow fever virus [1] is 4.70. Moreover, the “inhibition (INH)” value in the data set on Yellow fever virus [2] stood at 93.2%. Moreover, the GI50 at 36 h in data set [3] is 163 µM.

In the case of `CCNC(=O)c1sc(-c2ccc(Cl)cc2)nc1C(Br)Br`, the pEC50 with Yellow fever virus [1] was 5.57. Besides, in the data set with Yellow fever virus [2], the “inhibition (INH)” value amounted to 99.9%. The GI50 at 36 h in data set [3] worked out at 33.3 µM.

Consider `COC(=O)c1sc(-c2ccc(Cl)cc2)nc1C(Cl)Cl`, for which the pEC50 in the data set with Yellow fever virus [1] was 4.28. The “inhibition (INH)” value in the data set on Yellow fever virus [2] is 99.9%. In data set [3], the 50% growth inhibitory concentration (GI50) at 36 h was determined as 34.1 µM.

Turning to `COC(=O)c1nc(-c2ccc(Cl)cc2)sc1C(=O)OC`, in the data set with Yellow fever virus [2], the “inhibition (INH)” value turned out to be 30.1%.

For `CCN(CC)C(=O)c1sc(-c2ccc(Cl)cc2)nc1C(Br)Br`, the negative logarithm of the EC50 (pEC50) with Yellow fever virus [1] was 4.86. The “inhibition (INH)” value with Yellow fever virus [2] is listed as 99.8%. The compound further gave a GI50 at 36 h in data set [3] of 63.5 µM.

Regarding `COC(=O)c1nc(-c2ccc(Cl)cc2)sc1-c1nc(C)no1`, in the data set on Yellow fever virus [2], the “inhibition (INH)” value came out at 1.5%.

In the case of `C=CCNC(=O)c1sc(-c2ccc(Cl)cc2)nc1C(Br)Br`, in the data set with Yellow fever virus [1], the pEC50 is 5.80. Further, the “inhibition (INH)” value in the data set on Yellow fever virus [2] was 99.9%. The compound further had a GI50 at 36 h in data set [3] of 40.8 µM.

On to `O=C(NCCO)c1sc(-c2ccc(Cl)cc2)nc1C(Br)Br`, for which the pEC50 with Yellow fever virus [1] was 5.54. For the same compound, in the data set with Yellow fever virus [2], the “inhibition (INH)” value was 99.8%. Also, in data set [3], halving of growth (GI50 at 36 h) required 40.8 µM.

For the compound `COC(=O)c1sc(-c2ccc(Cl)cc2)nc1CBr`, in the data set with Yellow fever virus [1], the pEC50 was 5.80. Further, the “inhibition (INH)” value in the data set with Yellow fever virus [2] turned out to be 99.9%. Also, the GI50 at 36 h in data set [3] turned out to be 74.6 µM.

With `COCc1nc(-c2ccc(Cl)cc2)sc1C(=O)N(C)C`, the “inhibition (INH)” value with Yellow fever virus [2] was 11.3%.

For the compound `COC(=O)c1sc(-c2ccc(Cl)cc2)nc1CS(C)(=O)=O`, the “inhibition (INH)” value in the data set on Yellow fever virus [2] is recorded as -74.7%.

In the case of `CC(=O)c1sc(-c2ccc(Cl)cc2)nc1C(Br)Br`, the pEC50 in the data set on Yellow fever virus [1] is 5.89. The “inhibition (INH)” value in the data set on Yellow fever virus [2] is reported as 99.9%. The compound also registered a GI50 at 36 h in data set [3] of 83.5 µM.

For the compound `CONC(=O)c1sc(-c2ccc(Cl)cc2)nc1C(Br)Br`, the pEC50 in the data set with Yellow fever virus [1] is 5.77. In the data set on Yellow fever virus [2], the “inhibition (INH)” value is 93.6%. In data set [3], this compound displayed a concentration for 50% growth inhibition (GI50) at 36 h of 81.4 µM.

As for `COC(=O)c1sc(-c2ccc(Cl)cc2)nc1C#N`, the “inhibition (INH)” value in the data set on Yellow fever virus [2] amounted to 7.8%.

Turning to `CCOC(=O)c1sc(-c2ccc(Cl)cc2)nc1-c1ccco1`, the pEC50 in the data set on Yellow fever virus [1] was 3.51. The “inhibition (INH)” value in the data set with Yellow fever virus [2] worked out at 50.3%. In data set [3], the 50% growth inhibitory concentration (GI50) at 36 h stood at 465 µM.

With `CN(C)/C=C/C(=O)c1sc(-c2ccc(Cl)cc2)nc1C(Br)Br`, the pEC50 in the data set with Yellow fever virus [1] is 4.94. Moreover, the “inhibition (INH)” value in the data set with Yellow fever virus [2] came out at 99.8%. This compound also returned a 50% growth inhibitory concentration (GI50) at 36 h in data set [3] of 38.2 µM.

Turning to `COC(=O)c1sc(-c2ccc(Cl)cc2)nc1C(C)(C)C`, in the data set on Yellow fever virus [2], the “inhibition (INH)” value turned out to be 20.9%.

On to `COC(=O)c1sc(-c2ccc(Cl)cc2)nc1C(Br)Br`, for which the selectivity ratio in data set [4] came out at 79. The pEC50 in the data set on Yellow fever virus [1] was 5.55. In addition, the “inhibition (INH)” value in the data set on Yellow fever virus [2] is listed as 99.6%. Growth in data set [3] was halved (GI50 at 36 h) at 222 µM. In addition, the half-life in data set [5] is 1.42 h.

For the compound `Cc1noc(-c2sc(-c3ccc(Cl)cc3)nc2C=O)n1`, in the data set with Yellow fever virus [1], the negative logarithm of the EC50 (pEC50) was 4.58. In addition, the “inhibition (INH)” value in the data set with Yellow fever virus [2] is recorded as 99.6%. In data set [3], this compound had a GI50 at 36 h of 163 µM.

For the compound `COC(=O)c1nc(-c2ccc(Cl)cc2)sc1C(=O)N(C)C`, the pEC50 with Yellow fever virus [1] was 4.29. For the same compound, the “inhibition (INH)” value in the data set with Yellow fever virus [2] is 74%. In data set [3], this compound displayed a GI50 at 36 h of 99.7 µM.

For `CNC(=O)c1sc(-c2ccc(Cl)cc2)nc1C=O`, in the data set with Yellow fever virus [2], the “inhibition (INH)” value is 37.5%.

As for `COC(=O)c1sc(-c2ccc(Cl)cc2)nc1C(C)C`, the pEC50 in the data set with Yellow fever virus [1] was 4.23. Further, the “inhibition (INH)” value in the data set on Yellow fever virus [2] is 14.7%. The compound further came in with a GI50 at 36 h in data set [3] of 49.6 µM.

As to `C#CCNC(=O)c1sc(-c2ccc(Cl)cc2)nc1C(Br)Br`, in the data set with Yellow fever virus [1], the pEC50 was 5.77. Also, the “inhibition (INH)” value with Yellow fever virus [2] was determined as 99.7%. Further, in data set [3], growth was halved (GI50 at 36 h) at 23.9 µM.

On to `CNC(=O)c1sc(-c2ccc(Cl)cc2)nc1COC`, for which the negative logarithm of the EC50 (pEC50) in the data set on Yellow fever virus [1] is 5.54. The “inhibition (INH)” value in the data set on Yellow fever virus [2] came out at 99.7%. This compound also returned a GI50 at 36 h in data set [3] of 50.8 µM.

With `COC(=O)c1sc(-c2ccc(Cl)cc2)nc1C=O`, in the data set with Yellow fever virus [1], the negative-log EC50 (pEC50) was 4.37. Besides, the “inhibition (INH)” value in the data set on Yellow fever virus [2] was 99.9%. In addition, the GI50 at 36 h in data set [3] was determined as 36.4 µM.

In the case of `COCc1nc(-c2ccc(Cl)cc2)sc1C(=O)OC`, the pEC50 in the data set on Yellow fever virus [1] was 3.80. Also, the “inhibition (INH)” value with Yellow fever virus [2] is 38.1%. Growth in data set [3] was halved (GI50 at 36 h) at 388 µM.

On to `CCc1nc(-c2ccc(Cl)cc2)sc1C(=O)OC`, for which the “inhibition (INH)” value in the data set with Yellow fever virus [2] was -56.7%.

The pEC50 is the negative decadic logarithm of the EC50, by convention in mol/L. A word on the GI50: it is the concentration giving 50% growth inhibition. As usually defined, the half-life is the time needed for the level to fall by half in the phase considered. The low end stands for rapid decline, the high end for slow decline.

For the origin of these results see ChEMBL document CHEMBL1765083, “Design, synthesis, and biological evaluation of thiazoles targeting flavivirus envelope proteins” (J Med Chem, 2011).
